# Measurements as given in ChEMBL document CHEMBL1938297, “Synthesis, radiofluorination and pharmacological evaluation of a fluoromethyl spirocyclic PET tracer for central σ1 receptors and comparison with fluoroalkyl homologs” (Bioorg Med Chem, 2012).
# Key:
# Mus musculus [1] = experiment: Biodistribution in CD1 mouse adrenals at 300 kBq, iv after 60 mins by gamma counting; type: ADME, organism-based, Adrenal gland; conditions: in vivo, 1 h
# Procedure, shortened: (§1)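 Female CD-1 mice received [18F]1 (300 kBq) i.v.; 3–6 animals per time point anesthetized at 5, 30, 60 or 120 min p.i., blood and urine collected, animals euthanized by cervical dislocation, organs dissected and weighed. Radioactivity counted in a calibrated gamma counter; % ID/g = tissue counts / initial dose counts / tissue weight; means with SD.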
# Spleen = experiment: Biodistribution in CD1 mouse spleen at 300 kBq, iv after 5 mins by gamma counting; type: ADME, organism-based; conditions: in vivo
# Procedure, shortened: (§2)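 Female CD-1 mice received the 18F tracer iv at 300 kBq in 0.9% NaCl containing 5% ethanol; 3–6 animals per time point (5, 30, 60, 120 min p.i.). Animals anaesthetized, blood and urine collected, killed by cervical luxation, organs dissected and weighed, counted in calibrated gamma counter. %ID/g = tissue counts / initial dose counts / tissue weight; mean with SD.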
# Urinary bladder [2] = experiment: Biodistribution in CD1 mouse bladder at 300 kBq, iv after 30 mins by gamma counting; type: ADME, organism-based; conditions: in vivo, 0.5 h; procedure, shortened: as §1
# Brain [3] = experiment: Biodistribution in CD1 mouse brain at 300 kBq, iv after 5 mins by gamma counting; type: ADME, organism-based; conditions: in vivo; procedure, shortened: as §1
# Pancreas [4] = experiment: Biodistribution in CD1 mouse pancreas at 300 kBq, iv after 5 mins by gamma counting; type: ADME, organism-based; conditions: in vivo; procedure, shortened: as §2
# Muscle tissue [5] = experiment: Biodistribution in CD1 mouse muscle at 300 kBq, iv after 120 mins by gamma counting; type: ADME, organism-based; conditions: in vivo, 2 h; procedure, shortened: as §2
# [6] = Biodistribution in CD1 mouse urine at 300 kBq, iv after 60 mins by gamma counting; type: ADME, organism-based; conditions: in vivo, 1 h
# Procedure, shortened: (§3)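 Female CD-1 mice received 300 kBq of the radiotracer i.v.; 3–6 animals per time point were anaesthetised at 5, 30, 60 or 120 min p.i. Blood and urine were collected, animals were killed by cervical dislocation, and organs were dissected and weighed. Activity was counted in a calibrated gamma counter and expressed as % injected dose per g wet tissue, mean with SD.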
# Mus musculus [7] = experiment: Biodistribution in CD1 mouse small intestine at 300 kBq, iv after 5 mins by gamma counting; type: ADME, organism-based; conditions: in vivo; procedure, shortened: as §2
# [8] = Biodistribution in CD1 mouse urine at 300 kBq, iv after 5 mins by gamma counting; type: ADME, organism-based; conditions: in vivo; procedure, shortened: as §3
# Liver [9] = experiment: Biodistribution in CD1 mouse liver at 300 kBq, iv after 120 mins by gamma counting; type: ADME, organism-based; conditions: in vivo, 2 h; procedure, shortened: as §2
# Brain [10] = experiment: Drug metabolism in CD1 mouse brain homogenates assessed as radiometabolites at 191 MBq, iv after 60 mins by radio-HPLC/TLC analysis; type: ADME, organism-based; conditions: in vivo, 1 h
# Procedure, shortened: (§4)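 Female CD-1 mice were injected with the radiotracer via the tail vein and killed at 30 or 60 min p.i. Whole brains (n = 2 per time) were homogenised in 50 mM TRIS–HCl pH 7.4 at 4 °C and extracted twice with ice-cold acetonitrile. Concentrated extracts were analysed by radio-HPLC and radio-TLC to give % parent versus radiometabolites.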
# Liver [11] = experiment: Biodistribution in CD1 mouse liver at 300 kBq, iv after 60 mins by gamma counting; type: ADME, organism-based; conditions: in vivo, 1 h; procedure, shortened: as §2
# Muscle tissue [12] = experiment: Biodistribution in CD1 mouse muscle at 300 kBq, iv after 30 mins by gamma counting; type: ADME, organism-based; conditions: in vivo, 0.5 h; procedure, shortened: as §2
# Femur = experiment: Biodistribution in CD1 mouse femur at 300 kBq, iv after 5 mins by gamma counting; type: ADME, organism-based; conditions: in vivo; procedure, shortened: as §1
# [13] = Metabolic stability in CD1 mouse brain homogenates assessed as compound remaining at 191 MBq, iv after 30 mins by radio-HPLC/TLC analysis; type: ADME, organism-based; conditions: brain homogenate, read-out: Stability; procedure, shortened: as §4
# Muscle tissue [14] = experiment: Biodistribution in CD1 mouse muscle at 300 kBq, iv after 60 mins by gamma counting; type: ADME, organism-based; conditions: in vivo, 1 h; procedure, shortened: as §2
# Mus musculus [15] = experiment: Biodistribution in CD1 mouse gonads at 300 kBq, iv after 60 mins by gamma counting; type: ADME, organism-based, Gonad; conditions: in vivo, 1 h; procedure, shortened: as §1
# Mus musculus [16] = experiment: Biodistribution in CD1 mouse small intestine at 300 kBq, iv after 60 mins by gamma counting; type: ADME, organism-based; conditions: in vivo, 1 h; procedure, shortened: as §2
# Heart = experiment: Biodistribution in CD1 mouse heart at 300 kBq, iv after 120 mins by gamma counting; type: ADME, organism-based; conditions: in vivo, 2 h; procedure, shortened: as §2
# Brain [17] = experiment: Biodistribution in CD1 mouse brain at 300 kBq, iv after 120 mins by gamma counting; type: ADME, organism-based; conditions: in vivo, 2 h; procedure, shortened: as §1
# Urinary bladder [18] = experiment: Biodistribution in CD1 mouse bladder at 300 kBq, iv after 120 mins by gamma counting; type: ADME, organism-based; conditions: in vivo, 2 h; procedure, shortened: as §1
# Mus musculus [19] = experiment: Biodistribution in CD1 mouse large intestine at 300 kBq, iv after 30 mins by gamma counting; type: ADME, organism-based; conditions: in vivo, 0.5 h; procedure, shortened: as §2
# Mus musculus [20] = experiment: Biodistribution in CD1 mouse fat at 300 kBq, iv after 120 mins by gamma counting; type: ADME, organism-based, Adipose tissue; conditions: in vivo, 2 h; procedure, shortened: as §1
# Lung [21] = experiment: Biodistribution in CD1 mouse lung at 300 kBq, iv after 60 mins by gamma counting; type: ADME, organism-based; conditions: in vivo, 1 h; procedure, shortened: as §2
# Lung [22] = experiment: Biodistribution in CD1 mouse lung at 300 kBq, iv after 5 mins by gamma counting; type: ADME, organism-based; conditions: in vivo; procedure, shortened: as §2
# Mus musculus [23] = experiment: Biodistribution in CD1 mouse fat at 300 kBq, iv after 30 mins by gamma counting; type: ADME, organism-based, Adipose tissue; conditions: in vivo, 0.5 h; procedure, shortened: as §1
# Lung [24] = experiment: Biodistribution in CD1 mouse lung at 300 kBq, iv after 120 mins by gamma counting; type: ADME, organism-based; conditions: in vivo, 2 h; procedure, shortened: as §2
# Mus musculus [25] = experiment: Biodistribution in CD1 mouse large intestine at 300 kBq, iv after 60 mins by gamma counting; type: ADME, organism-based; conditions: in vivo, 1 h; procedure, shortened: as §2
# Mus musculus [26] = experiment: Biodistribution in CD1 mouse large intestine at 300 kBq, iv after 120 mins by gamma counting; type: ADME, organism-based; conditions: in vivo, 2 h; procedure, shortened: as §2
# [27] = Metabolic stability in CD1 mouse brain homogenate assessed as compound remaining at 191 MBq, iv after 60 mins by radio-HPLC/TLC analysis; type: ADME, organism-based; conditions: read-out: Stability; procedure, shortened: as §4
# Kidney = experiment: Biodistribution in CD1 mouse kidney at 300 kBq, iv after 5 mins by gamma counting; type: ADME, organism-based; conditions: in vivo; procedure, shortened: as §2
# Mus musculus [28] = experiment: Biodistribution in CD1 mouse small intestine at 300 kBq, iv after 30 mins by gamma counting; type: ADME, organism-based; conditions: in vivo, 0.5 h; procedure, shortened: as §2
# [29] = Biodistribution in CD1 mouse intestinal content at 300 kBq, iv after 120 mins by gamma counting; type: ADME, organism-based, Intestine; conditions: in vivo, 2 h; procedure, shortened: as §2
# Mus musculus [30] = experiment: Biodistribution in CD1 mouse adrenals at 300 kBq, iv after 30 mins by gamma counting; type: ADME, organism-based, Adrenal gland; conditions: in vivo, 0.5 h; procedure, shortened: as §1
# Pancreas [31] = experiment: Biodistribution in CD1 mouse pancreas at 300 kBq, iv after 120 mins by gamma counting; type: ADME, organism-based; conditions: in vivo, 2 h; procedure, shortened: as §2
# Blood = experiment: Biodistribution in CD1 mouse blood at 300 kBq, iv after 120 mins by gamma counting; type: ADME, organism-based; conditions: in vivo, 2 h; procedure, shortened: as §1
# Mus musculus [32] = experiment: Biodistribution in CD1 mouse thalmic nuclei in brain saggital section at 24 MBq, iv at 45 mins by autoradiography; type: ADME, organism-based; conditions: in vivo, 0.75 h
# Procedure, shortened: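 Ex vivo autoradiography: female CD-1 mouse given 18F tracer iv (24 MBq), killed 45 min p.i.; brain hemispheres frozen in isopentane (−35 °C), 12 µm sagittal cryostat sections thaw-mounted, air-dried and exposed to 18F-sensitive phosphor screens. Regional uptake compared with anterior olfactory bulb as nontarget region (target-to-nontarget ratio).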
# Cerebellum = experiment: Biodistribution in CD1 mouse cerebellum in brain saggital section at 24 MBq, iv at 45 mins by autoradiography; type: ADME, organism-based; conditions: in vivo, 0.75 h
# Procedure, shortened: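 Female CD-1 mouse given [18F]1 (24 MBq) i.v. and sacrificed at 45 min. Brain hemispheres frozen in isopentane (−35 °C), cut into 12 µm sagittal cryosections, thaw-mounted, air-dried and exposed to 18F-sensitive storage phosphor screens. Anterior olfactory bulb served as nontarget region for target-to-nontarget ratios.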
structure (smiles),measurement,setting,value
[18F]CC1OC2(CCN(Cc3ccccc3)CC2)c2ccccc21 (stereo not drawn),Drug uptake,Mus musculus [1],7.48 % ID/g
same,Drug uptake,Spleen,6.23 % ID/g
same,Drug uptake,Urinary bladder [2],3.86 % ID/g
same,Drug uptake,Brain [3],7.15 % ID/g
same,Drug uptake,Pancreas [4],11.22 % ID/g
same,Drug uptake,Muscle tissue [5],1.16 % ID/g
same,Drug uptake,[6],45.5 % ID/g
same,Drug uptake,Mus musculus [7],19.78 % ID/g
same,Drug uptake,[8],3.99 % ID/g
same,Drug uptake,Liver [9],3.95 % ID/g
same,Drug metabolism,Brain [10],Active
same,Drug uptake,Liver [11],3.98 % ID/g
same,Drug uptake,Muscle tissue [12],1.67 % ID/g
same,Drug uptake,Femur,2.32 % ID/g
same,remaining at 0.5 h,[13],90%
same,Drug uptake,Muscle tissue [14],0.97 % ID/g
same,Drug uptake,Mus musculus [15],3.28 % ID/g
same,Drug uptake,Mus musculus [16],23.46 % ID/g
same,Drug uptake,Heart,3.05 % ID/g
same,Drug uptake,Brain [17],2.7 % ID/g
same,Drug uptake,Urinary bladder [18],5.58 % ID/g
same,Drug uptake,Mus musculus [19],1.28 % ID/g
same,Drug uptake,Mus musculus [20],2.08 % ID/g
same,Drug uptake,Lung [21],8.32 % ID/g
same,Drug uptake,Lung [22],18.01 % ID/g
same,Drug uptake,Mus musculus [23],1.82 % ID/g
same,Drug uptake,Lung [24],6.82 % ID/g
same,Drug uptake,Mus musculus [25],0.92 % ID/g
same,Drug uptake,Mus musculus [26],1.46 % ID/g
same,remaining at 1 h,[27],79%
same,Drug uptake,Kidney,14.93 % ID/g
same,Drug uptake,Mus musculus [28],18.82 % ID/g
same,Drug uptake,[29],1.96 % ID/g
same,Drug uptake,Mus musculus [30],13.39 % ID/g
same,Drug uptake,Pancreas [31],11.99 % ID/g
same,Drug uptake,Blood,0.15 % ID/g
same,Drug uptake,Mus musculus [32],Active
same,Drug uptake,Cerebellum,Active
